Test results taken from ChEMBL document CHEMBL4689842, “EUbOPEN Chemogenomics Library wave 1” (2021).

Experiments:
Type in all cases: toxicity, cell-based
[1] = system: HEK-293T; test: Incucyte cell viability with HEK293T; conditions: human, 10 µM, compound concentration 10 uM; further: filed as whole numbers so only -1 and 0 and 1 occur
[2] = system: U2OS; test: Incucyte cell viability with U2OS; conditions: human, 10 µM, compound concentration 10 uM; further: filed as whole numbers so only -1 and 0 and 1 occur
[3] = system: Fibroblast; test: Incucyte cell viability with human fibroblast; conditions: 10 µM, compound concentration 10 uM; further: filed as whole numbers so only -1 and 0 and 1 occur
[4] = system: U2OS; test: Multiplex assay against U2OS; conditions: human
In short: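 At seeding, live cells were stained with Hoechst33342, BioTracker Green Microtubule Cytoskeleton Dye, MitoTracker Red and Annexin V Alexa Fluor 680. After compound addition they were imaged on a CQ1 microscope at 37°C and 5% CO2, and CellPathfinder machine-learning gating sorted them into Hoechst high-intensity objects or normal cells, with normal cells further split into healthy, pyknosed or fragmented nuclei and pyknosed cells into mitotic or apoptotic. Tubulin, mitochondrial-mass and membrane-permeability phenotypes are given as per cents of cells with healthy nuclei.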

[5] = 6 h, replicate number 1, timepoint 6 hours
[6] = 12 h, replicate number 1, timepoint 12 hours
[7] = 18 h, replicate number 1, timepoint 18 hours
[8] = 24 h, replicate number 1, timepoint 24 hours
[9] = 12 h, replicate number 2, timepoint 12 hours
[10] = 24 h, replicate number 2, timepoint 24 hours
[11] = 12 h, 1 µM, compound concentration 1 uM, replicate 1
[12] = 12 h, 1 µM, compound concentration 1 uM, replicate 2
[13] = 12 h, 10 µM, compound concentration 10 uM, replicate 1
[14] = 12 h, 10 µM, compound concentration 10 uM, replicate 2
[15] = 24 h, 1 µM, compound concentration 1 uM, replicate 1
[16] = 24 h, 1 µM, compound concentration 1 uM, replicate 2
[17] = 24 h, 10 µM, compound concentration 10 uM, replicate 1
[18] = 24 h, 10 µM, compound concentration 10 uM, replicate 2

c1ccc2oc(-c3csc(C4CCN(Cc5nc6ncccc6[nH]5)CC4)n3)cc2c1
Growth Rate [1, 5]: 0
Growth Rate [1, 6]: 0
Growth Rate [1, 7]: 0
Growth Rate [1, 8]: 0
Growth Rate ([2]; 0 h, replicate number 2, timepoint 0 hours): 1
Growth Rate [2, 5]: 0
Growth Rate [2, 6]: 0
Growth Rate [2, 9]: 1
Growth Rate [2, 7]: 0
Growth Rate [2, 8]: 1
Growth Rate [2, 10]: 0
Growth Rate [3, 5]: 0
Growth Rate [3, 6]: 0
Growth Rate [3, 9]: 1
Growth Rate [3, 7]: 0
Growth Rate ([3]; 18 h, replicate number 2, timepoint 18 hours): 1
Growth Rate [3, 8]: 0
Growth Rate [3, 10]: 1
Population Apoptotic (%) [4, 11]: 8%
Population Fragmented Nuclei (%) [4, 11]: 2%
Population Healthy Nuclei (%) [4, 11]: 90%
Population Hoechst High Intensity Objects (%) [4, 11]: 3%
Population Membrane Permeable-Phenotype (%) [4, 11]: 12%
Population Mitochondria Different-Phenotype (%) [4, 11]: 15%
Population Mitotic Cells (%) [4, 11]: 91%
Population Normal (%) [4, 11]: 96%
Population Pyknosed Nuclei (%) [4, 11]: 6%
Population Tubulin-Different-Phenotype (%) [4, 11]: 10%
Total Cell Count [4, 11]: 182
Population Apoptotic (%) [4, 12]: 25%
Population Fragmented Nuclei (%) [4, 12]: 8%
Population Healthy Nuclei (%) [4, 12]: 85%
Population Hoechst High Intensity Objects (%) [4, 12]: 7%
Population Membrane Permeable-Phenotype (%) [4, 12]: 8%
Population Mitochondria Different-Phenotype (%) [4, 12]: 27%
Population Mitotic Cells (%) [4, 12]: 75%
Population Normal (%) [4, 12]: 92%
Population Tubulin-Different-Phenotype (%) [4, 12]: 15%
Total Cell Count [4, 12]: 141
Population Apoptotic (%) [4, 13]: 42%
Population Fragmented Nuclei (%) [4, 13]: 4%
Population Healthy Nuclei (%) [4, 13]: 91%
Population Hoechst High Intensity Objects (%) [4, 13]: 3%
Population Membrane Permeable-Phenotype (%) [4, 13]: 9%
Population Mitochondria Different-Phenotype (%) [4, 13]: 25%
Population Mitotic Cells (%) [4, 13]: 57%
Population Normal (%) [4, 13]: 96%
Population Pyknosed Nuclei (%) [4, 13]: 3%
Population Tubulin-Different-Phenotype (%) [4, 13]: 29%
Total Cell Count [4, 13]: 205
Population Apoptotic (%) [4, 14]: 25%
Population Fragmented Nuclei (%) [4, 14]: 7%
Population Healthy Nuclei (%) [4, 14]: 88%
Population Hoechst High Intensity Objects (%) [4, 14]: 15%
Population Membrane Permeable-Phenotype (%) [4, 14]: 18%
Population Mitochondria Different-Phenotype (%) [4, 14]: 34%
Population Mitotic Cells (%) [4, 14]: 75%
Population Normal (%) [4, 14]: 84%
Population Pyknosed Nuclei (%) [4, 14]: 4%
Population Tubulin-Different-Phenotype (%) [4, 14]: 34%
Total Cell Count [4, 14]: 114
Population Apoptotic (%) [4, 15]: 40%
Population Fragmented Nuclei (%) [4, 15]: 2%
Population Healthy Nuclei (%) [4, 15]: 90%
Population Hoechst High Intensity Objects (%) [4, 15]: 2%
Population Membrane Permeable-Phenotype (%) [4, 15]: 7%
Population Mitochondria Different-Phenotype (%) [4, 15]: 16%
Population Mitotic Cells (%) [4, 15]: 60%
Population Normal (%) [4, 15]: 97%
Population Tubulin-Different-Phenotype (%) [4, 15]: 19%
Total Cell Count [4, 15]: 223
Population Apoptotic (%) [4, 16]: 25%
Population Fragmented Nuclei (%) [4, 16]: 4%
Population Healthy Nuclei (%) [4, 16]: 88%
Population Hoechst High Intensity Objects (%) [4, 16]: 3%
Population Membrane Permeable-Phenotype (%) [4, 16]: 9%
Population Mitochondria Different-Phenotype (%) [4, 16]: 24%
Population Mitotic Cells (%) [4, 16]: 75%
Population Normal (%) [4, 16]: 96%
Population Pyknosed Nuclei (%) [4, 16]: 6%
Population Tubulin-Different-Phenotype (%) [4, 16]: 22%
Total Cell Count [4, 16]: 181
Population Apoptotic (%) [4, 17]: 45%
Population Fragmented Nuclei (%) [4, 17]: 5%
Population Healthy Nuclei (%) [4, 17]: 90%
Population Hoechst High Intensity Objects (%) [4, 17]: 1%
Population Membrane Permeable-Phenotype (%) [4, 17]: 5%
Population Mitochondria Different-Phenotype (%) [4, 17]: 14%
Population Mitotic Cells (%) [4, 17]: 54%
Population Normal (%) [4, 17]: 98%
Population Pyknosed Nuclei (%) [4, 17]: 3%
Total Cell Count [4, 17]: 282
Population Apoptotic (%) [4, 18]: 0%
Population Fragmented Nuclei (%) [4, 18]: 4%
Population Healthy Nuclei (%) [4, 18]: 91%
Population Hoechst High Intensity Objects (%) [4, 18]: 9%
Population Membrane Permeable-Phenotype (%) [4, 18]: 11%
Population Mitochondria Different-Phenotype (%) [4, 18]: 33%
Population Mitotic Cells (%) [4, 18]: 100%
Population Normal (%) [4, 18]: 90%
Population Pyknosed Nuclei (%) [4, 18]: 4%
Population Tubulin-Different-Phenotype (%) [4, 18]: 33%
Total Cell Count [4, 18]: 137
